# From PubChem
# Hits are enriched below; roughly 2.5% of the tested compounds scored in any of these assays.
# Rin1 Abl inh = human Rin1-Abl interaction inhibition; TR-FRET Rin1/Abl binding, biochemical; inhibition, % at 7.35 µM; P00519+Q13671; 360,000 compounds, 0.4% hits; AID 588664; in the data active = inhibition above about 5%, passing the limit was not always enough
# B2AR ag = activates human beta-2 adrenergic receptor causing internalization. Am2.2-beta2AR cells, FAP receptor internalization, flow cytometry. response, % (no concentration beside the values). 340,000 compounds, 0.43% hits;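 active = response above a set limit, near 3 SD of response in nonfluorescent compounds, cut at about 42% in these data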
# Target sequence (P07550 whole entry, looked up): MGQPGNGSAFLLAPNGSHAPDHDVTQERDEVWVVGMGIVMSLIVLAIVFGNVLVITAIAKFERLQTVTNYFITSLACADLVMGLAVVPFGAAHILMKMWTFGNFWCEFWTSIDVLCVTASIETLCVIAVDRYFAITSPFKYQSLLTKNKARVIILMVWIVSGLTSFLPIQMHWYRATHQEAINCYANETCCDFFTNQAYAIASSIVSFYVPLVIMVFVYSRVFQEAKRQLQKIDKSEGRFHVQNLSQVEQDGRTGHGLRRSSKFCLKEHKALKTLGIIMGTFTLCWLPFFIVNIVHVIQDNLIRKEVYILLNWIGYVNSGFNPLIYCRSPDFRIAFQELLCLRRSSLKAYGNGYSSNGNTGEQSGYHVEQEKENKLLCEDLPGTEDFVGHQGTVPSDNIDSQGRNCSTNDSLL
# MBD2 DNA inh = MBD2-methylated oligo binding inhibition; Q9UBB5; TR-FRET, MBD2 binding to methylated oligonucleotide; 370,000 compounds, 0.31% hits; inhibition, % at 4.4 µM; in the data active = inhibition above about 13%
# Arrestin-AP2 inh = inhibitors of human beta-arrestin and AP2 interaction. FITC-arrestin peptide / GST-AP2 beads, flow cytometry; AP2 beta2 appendage carries R879A mutation. inhibition, % at 10 µM. 340,000 compounds, 0.31% hits. AID 504490;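 active = inhibition above a set limit, near 3 SD of compounds lacking own fluorescence, cut at about 54% in these data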;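 also: plate controls were DMSO wells for no effect and 5 µM unlabelled arrestin peptide for full effect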
#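 test system = AP2 appendage R879A on GSH beads | buffer or medium = PBS plus Tween 20 (0.05%) and BSA (0.1%) | incubation = 12 min plus 1 h, RT | detection = bead flow cytometry, FITC channel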
# ABHD5-PLIN5 inh = inhibitors of human ABHD5-perilipin-5 interaction; Q00G26+Q8WTS1; Split G. princeps luciferase complementation, luminescence, 4 h; inhibition, % at 4 µM; 360,000 compounds, 0.78% hits; AID 602281;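 active = inhibition above the mean inhibition across every tested compound plus 3 SD, cut at about 22% in these data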;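 also: 0% = DMSO only wells and the 100% control is not disclosed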
# UHRF1 MBD2 ctr = human UHRF1 methylated DNA binding inhibitors | AID 687016 | Q96T88 | inhibition, % at 4.4 µM | 370,000 compounds, 0.75% hits | UHRF1 binding to methylated oligo, TR-FRET;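 also: UHRF1 SRA domain binding a hemimethylated CpG hairpin DNA probe; 0% = median of test compound wells and 100% = reference inhibitor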
# Rin1 Abl conf = confirmation of inhibitors of human Rin1-Abl interaction; TR-FRET Rin1-Abl binding, purified proteins; inhibition, % at 7.35 µM; 1,300 compounds, 49% hits; AID 602124; shares compounds with Rin1 Abl inh; in the data active = inhibition above about 6.5%
# GFP quench = counter-screen for Rin1-Abl inhibitors: GFP fluorescence quenchers | shares compounds with Rin1 Abl inh | inhibitors/quenchers counterscreen | inhibition, % at 6.75 µM | 1,300 compounds, 8.5% hits; in the data active = inhibition above about 6.5%;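 also: ABL1-eGFP fusion protein alone without its partner RIN1-SBP; 0% = protein with vehicle and 100% = wells lacking protein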
# GFP quench DR = quenches GFP in dose response, Rin1-Abl counter-screen; shares compounds with Rin1 Abl inh; GFP fluorescence interference/quenching counterscreen; IC50, µM; 230 tested, under 10 active; AID 602182; call rule not given here;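 also: ABL1-eGFP fusion protein alone without its RIN1 binding partner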
# ABHD5-PLIN5 conf = ABHD5-PLIN5 interaction inhibition, confirmed | shares compounds with ABHD5-PLIN5 inh | biochemical ABHD5-PLIN5 interaction, luminescence | inhibition, % at 4 µM | 2,200 compounds, 67% hits; in the data active = inhibition above about 23%;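 also: 0% = DMSO vehicle wells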
# HNF4 counter = active in HNF4 split-luciferase counter-screen for ABHD5-PLIN5 inhibitors; shares compounds with ABHD5-PLIN5 inh; HNF4 dimerization, luminescence, biochemical; inhibition, % at 4 µM; 2,200 compounds, 77% hits;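 active = mean inhibition across replicate wells exceeding the computed hit threshold, cut at about 13% in these data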;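 also: light from luciferase halves that rejoin when HNF4 fusion proteins dimerize; 0% = DMSO only wells and the 100% control is not given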
# UHRF1 ctr MBD2 = inhibits human UHRF1 binding to methylated oligonucleotide, MBD2 counter-screen | shares compounds with MBD2 DNA inh | TR-FRET | inhibition, % at 4.4 µM | 1,000 compounds, 25% hits | AID 720530;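 also: UHRF1 SRA domain binding a labeled hemimethylated CpG hairpin DNA; 0% = vehicle only and 100% = reference inhibitor with vehicle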
# MBD2 confirm = MBD2-DBD methyl-DNA binding inhibition, TR-FRET confirmation. shares compounds with MBD2 DNA inh. TR-FRET MBD2-DBD binding to methylated oligonucleotide. inhibition, % at 4.4 µM. 1,000 compounds, 26% hits; in the data active = inhibition above about 14%
# * marks the source's active call; other numbers are inactive results; · = no result given. Rule as the data show it, unless noted: active = inhibition above about 21%; inactive = the rest.
SMILES,Rin1 Abl inh,B2AR ag,MBD2 DNA inh,Arrestin-AP2 inh,ABHD5-PLIN5 inh,UHRF1 MBD2 ctr,Rin1 Abl conf,GFP quench,others
CN1CCN(C(=O)c2cccc(-c3cc(O)c4ncccc4c3)c2)CC1,26.3*,-12.5,3.3,0.6,8.4,-7.5,33.5*,7.4*,
C=C1c2cccc(O)c2C(O)=C2C(=O)[C@]3(O)C(O)=C(C(N)=O)C(=O)[C@@H](N(C)C)[C@@H]3[C@@H](O)[C@H]12,23.1*,1.4,91.0*,-1.1,1.3,97.7*,16.9*,12.2*,UHRF1 ctr MBD2=21.0*;MBD2 confirm=9.1
CCn1c(C)nc2cc(C(=O)N/N=C/c3ccc(O)c(O)c3O)ccc21,45.2*,13.7,16.1*,44.8,-4.0,19.1,53.0*,23.1*,UHRF1 ctr MBD2=3.3;MBD2 confirm=2.2
C/C(=N/NC(=O)c1ccco1)c1ccc(NC(=O)c2ccc(Br)o2)cc1,-4.5,7.8,1.8,-4.8,-3.2,-0.9,·,·,
CCOC(=O)C1=C(O)c2ccccc2C(=O)/C1=C\c1ccc(C)cc1,-1.0,-906.6,·,25.5,20.5,·,·,·,
O=C(CC1C(=O)NCCN1Cc1c(F)cccc1Cl)NCCCOc1cccnc1 (stereo not drawn),14.3*,-4.7,-7.1,3.1,5.5,-5.0,11.8*,-1.3,
Cc1ccc(NC2C(=O)NC(=O)NC2=O)cc1,17.0*,6.7,1.7,5.1,44.0*,-6.5,15.8*,-0.6,ABHD5-PLIN5 conf=9.9;HNF4 counter=14.7*
O=C1/C(=C/C=C/c2ccco2)SC(=S)N1NS(=O)(=O)c1ccccc1,12.5*,26.2,68.7*,25.7,6.7,96.7*,4.6,25.7*,UHRF1 ctr MBD2=88.1*;MBD2 confirm=51.5*
Clc1cccc(CN2CCN(c3ncc(Cc4ccccc4)cn3)CC2)c1Cl,·,·,-4.9,·,·,0.1,·,·,
CC(=O)c1cccc(OCc2cc(C(=O)N3CCC(N4CCCCC4)CC3)no2)c1,9.9*,-2.5,5.1,1.2,4.1,-1.5,6.3,-0.5,
COC(=O)COc1ccc(S(=O)(=O)NC2CCCCCC2)cc1,2.4,35.2,2.5,8.5,14.4,6.4,·,·,
COc1ccc(-n2c(SCC(=O)Nc3ccc(Oc4ccccc4)cc3)nnc2-c2cccnc2)cc1,·,·,4.5,·,·,1.4,·,·,
COC(=O)[C@H]1C[C@@]2(N3CCCCC3)c3ccccc3N[C@H]2N1S(=O)(=O)c1ccc([N+](=O)[O-])cc1,·,·,-4.6,·,·,-3.5,·,·,
CCOc1cc(N2CCOCC2)c(OCC)cc1NC(C)C(=O)N1CCN(CC)CC1 (stereo not drawn),37.9*,-1.3,51.1*,28.9,11.7,91.4*,0.9,-0.2,UHRF1 ctr MBD2=1.4;MBD2 confirm=-3.4
COc1ccc(S(=O)(=O)Cc2ccc(C(=O)NCc3ccccc3)o2)cc1,2.6,1.3,-2.6,2.1,-3.1,-0.8,·,·,
COC(=O)c1cc(O)cc(OC)c1Oc1cc(C)cc(O)c1C(=O)O,20.2*,7.0,14.0*,29.4,-7.1,28.8*,21.0*,4.5,GFP quench DR=>67.5;UHRF1 ctr MBD2=56.4*;MBD2 confirm=30.4*
Cn1c(SCC(=O)N/N=C/C=C/c2ccccc2[N+](=O)[O-])nc2ccccc21,-3.9,-5.7,-1.7,-15.1,2.4,-0.6,·,·,
CCC(=O)N1CCc2cc(Br)cc(S(=O)(=O)CC(=O)OC)c21,1.1,9.3,·,0.3,-0.7,·,·,·,
CC(C)(C)C(=O)Cn1c(=N)n(Cc2ccccc2)c2ccccc21,-2.0,-1.8,5.9,6.4,-1.6,4.1,·,·,
CN1CCN(CCCNC(=O)c2ccc(/C=C3/Sc4ccccc4N(Cc4cccc(Cl)c4)C3=O)cc2)CC1,-0.8,23.6,-3.0,25.0,20.5,-2.7,·,·,
O=C1CCCC(O)=C1N=Nc1ccc(C(=O)O)cc1,6.7*,-0.6,14.8*,-15.4,-7.5,54.2*,2.2,3.2,UHRF1 ctr MBD2=55.6*;MBD2 confirm=18.6*
NS(=O)(=O)c1ccc(N=Nc2ccc(O)c3ncccc23)cc1,11.3*,15.2,-10.8,16.2,23.6*,-19.0,3.8,12.7*,ABHD5-PLIN5 conf=29.4*;HNF4 counter=20.3*
COc1cccc(CC(=O)Nc2ccc(S(=O)(=O)N3CCCCC3)cc2)c1,8.9*,-3.8,13.3*,38.6,6.8,1.0,4.8,-0.5,UHRF1 ctr MBD2=4.5;MBD2 confirm=3.1
Cc1cccc(N(Cc2ccccc2)C(=O)c2ccc(S(C)(=O)=O)cc2)c1,8.3*,1.8,1.7,1.9,1.8,1.1,-1.9,1.6,
CN(C)c1ccc(C=c2c3cc([N+](=O)[O-])ccc3n3c2cc(-c2ccccc2)[n+]3C)cc1,37.1*,23.6,3.2,26.7,25.9*,14.6,3.8,35.0*,ABHD5-PLIN5 conf=100.8*;HNF4 counter=47.7*
SMILES,Rin1 Abl inh,B2AR ag,MBD2 DNA inh,Arrestin-AP2 inh,ABHD5-PLIN5 inh,UHRF1 MBD2 ctr,Rin1 Abl conf,GFP quench,others
Oc1c(CN2CCOCC2)cc(CN2CCOCC2)c(O)c1O,22.8*,-4.9,34.8*,10.1,5.2,70.4*,7.0*,5.8,UHRF1 ctr MBD2=6.0;MBD2 confirm=6.5
O=C(Nc1ccccc1C(F)(F)F)OCCN1C(=O)CCC12CCC(c1ccccc1)CC2 (stereo not drawn),·,·,-1.4,·,·,0.8,·,·,
O=C(CN1CCN(c2nc(-c3ccccc3)cs2)CC1)Nc1ccc(Cl)cc1,·,·,-1.1,·,·,0.9,·,·,
Cc1cc(C)cc(N(CC(=O)NC2CCC(C)CC2)S(=O)(=O)c2ccccc2)c1 (stereo not drawn),·,·,1.4,·,·,1.9,·,·,
Cc1cc(=O)n(C2CCS(=O)(=O)C2)[nH]1 (stereo not drawn),11.7*,2.9,13.8*,-3.3,-42.2,17.2,0.2,-0.9,UHRF1 ctr MBD2=-1.9;MBD2 confirm=1.6
O=C1Cc2cccc(=O)c(O)c2C(=O)O1,8.2*,·,13.2*,·,2.1,27.6*,9.6*,5.2,UHRF1 ctr MBD2=27.7*;MBD2 confirm=11.1
CC(C)CS(=O)(=O)C1=NSC2=NC(=O)/C(=C\c3ccc(OC(=O)c4ccco4)cc3)C(=N)N21,-1.1,0.9,0.0,31.6,0.7,10.8,·,·,
CCN1CCN(c2ccc(NC(=O)COc3ccccc3Cl)cc2)CC1,-0.1,-9.2,-3.5,-11.1,-9.1,-1.7,·,·,
Cn1cc(CN2CCc3sccc3C2)c(-c2ccccc2F)n1,0.8,-1.4,3.0,-7.0,-2.8,-0.9,·,·,
COc1cccc(CC(=O)Nc2cc(S(=O)(=O)N3CCCCC3)ccc2C)c1,-0.6,-1.0,5.5,-16.3,-1.5,0.2,·,·,
CCN1C(=O)CC(N2CCOCC2)C1=O (stereo not drawn),-0.5,2.8,-3.2,-10.5,1.9,0.8,·,·,
